Assays:
[1] = folding enthalpy; higher = less favourable; fluorescence melt of hairpins on a sequencing array, two-state fit; conditions: sodium 0.088 M
In short: (§1)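 Folding enthalpy and melting temperature were estimated with bootstrapped two-state fits and combined across four replicates by inverse-variance weighting, with fitted temperatures raised by 9.35 °C to match UV melts. The data were Cy3 fluorescence of library hairpins, with annealed Cy3 and quencher oligos, on a sequenced MiSeq flow cell in 50 mM Na-HEPES pH 8.0, 25 mM NaCl, imaged in 2.5 °C steps up to 60 °C and normalised to pre-quench Cy3 and control constructs.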

[2] = melting temperature; fluorescence melt of hairpins on a sequencing array, two-state fit, raised by 9.35 °C to match UV melts; conditions: sodium 0.088 M
In short: as §1

| Sequence | folding enthalpy [1] [kcal/mol] | Tm [2] [°C] |
| --- | --- | --- |
| GGCACGGCGAAAGCCGCC (((..(((....)))))) | -8.23 | 44.6 |
| GGCACGGGAAACCATGCC ((((.((....)).)))) | -30.5 | 49.3 |
| GGCACTCCGAAAGGAGCC (((..(((....)))))) | -9.55 | 35.2 |
| GGCAGACCGAAAGGTGCC (((..(((....)))))) | -35 | 55.4 |
| GGCAGAGGAAACTTTGCC ((((.((....)).)))) | -35.5 | 48.6 |
| GGCAGCGAAAGCTAAGCC ((((((....)))..))) | -25.2 | 55.6 |
| GGCAGCGGAAACGCTGTC (.(((((....))))).) | -17.6 | 67.2 |
| GGCAGGGGAAACCCCACC ((..(((....)))..)) | -16.5 | 31.6 |
| GGCAGGGGAAACCCTGTC (.(((((....))))).) | -29.9 | 55.9 |
| GGCAGTCCGAAAGGAGCC (((..(((....)))))) | -22.1 | 47.4 |
| GGCAGTGGAAACATTGCC ((((.((....)).)))) | -41.3 | 52.2 |
| GGCAGTGGAAACGTTGCC ((((..(....)..)))) | -28.9 | 49.1 |
| GGCATACGAAAGTAGGCC (((.(((....))).))) | -47.1 | 63.4 |
| GGCATAGCGAAAGCTGCC (((..(((....)))))) | -31.4 | 59.2 |
| GGCATAGGAAACTATGCC (((((((....))))))) | -39.5 | 64.9 |
| GGCATCCGAAAGGAGCC (((.(((....)))))) | -42.6 | 55.6 |
| GGCATCGAAAGATAAGCC ((((((....)))..))) | -27.9 | 44.7 |
| GGCATCGAAAGATACGCC ((((((....)))..))) | -24.3 | 42.3 |
| GGCATCGAAAGATCAGCC ((((((....)))..))) | -25 | 39.2 |
| GGCATCGAAAGATCCGCC ((((((....)))..))) | -19.2 | 49.3 |
| GGCATCGAAAGATGGCC ((((((....))).))) | -20.1 | 58.4 |
| GGCATCGAAAGATTAGCC ((((((....)))..))) | -28.2 | 43.7 |
| GGCATCGGAAACGATACC ((.((((....)))).)) | -27.1 | 45.6 |

| Sequence | folding enthalpy [1] [kcal/mol] | Tm [2] [°C] |
| --- | --- | --- |
| GGCATCGGAAACGATGTC (.(((((....))))).) | -42.1 | 55.9 |
| GGCATCGGAAACGGTGTC (.((.((....)).)).) | -25.7 | 44.8 |
| GGCATGGGAAACCATACC ((.((((....)))).)) | -26.2 | 41 |
| GGCATTCGAAAGAAAGCC (((.(((....))).))) | -40.4 | 50.5 |
| GGCATTCGAAAGAAGGCC (((.(((....))).))) | -41.7 | 60.4 |
| GGCCAAACGAAAGTTGCC (((..(((....)))))) | -22.6 | 44 |
| GGCCAAGGAAACCTGGCC (((((.(....).))))) | -42.3 | 57.3 |
| GGCCACCCGAAAGGGGCC (((..(((....)))))) | -23.2 | 61.3 |
| GGCCACGAAAGTGGCGCC ((((((....)))..))) | -7.19 | 65.5 |
| GGCCACGAAAGTGTGCC ((((((....))).))) | -25.9 | 64 |
| GGCCACGCGAAAGCGGCC (((..(((....)))))) | -19 | 62.5 |
| GGCCAGCGAAAGCTGCC (((.(((....)))))) | -16 | 60 |
| GGCCAGCGAAAGCTTGCC (((.(((....))).))) | -50.7 | 55.5 |
| GGCCAGGCGAAAGCCGCC (((..(((....)))))) | -13.9 | 58.4 |
| GGCCAGGGAAACCCGGCC ((((.((....)).)))) | -40.9 | 62.1 |
| GGCCATCGAAAGATCGCC (((.(((....))).))) | -33.6 | 46.8 |
| GGCCATGGAAACATAGCC (((.(((....))).))) | -31.5 | 40.8 |
| GGCCATGGAAACATGGTC (.(((((....))))).) | -36.2 | 54.9 |
| GGCCCAGGAAACCGAGCC (((.(.(....).).))) | -15.7 | 36.9 |
| GGCCCAGGAAACTGAGCC (((.(((....))).))) | -32.4 | 49 |
| GGCCCCGAAAGGGAAGCC ((((((....)))..))) | -28.2 | 55.4 |
| GGCCCCGAAAGGGCGCC ((((((....))).))) | -18.5 | 68.6 |
| GGCCCCGAAAGGGCGGCC ((((((....)))..))) | -16.9 | 64.7 |

| Sequence | folding enthalpy [1] [kcal/mol] | Tm [2] [°C] |
| --- | --- | --- |
| GGCCCCGAAAGGGTGGCC ((((((....)))..))) | -22.7 | 61.6 |
| GGCCCCGGAAACGAGGCC ((((.((....)).)))) | -38.4 | 57.5 |
| GGCCCGGCGAAAGCCGCC (((..(((....)))))) | -7.68 | 37 |
| GGCCCGGGAAACCGAGCC (((.(((....))).))) | -46 | 54.2 |
| GGCCCTACGAAAGTAGCC (((..(((....)))))) | -15.3 | 31 |
| GGCCCTGCGAAAGCAGCC (((..(((....)))))) | -8.71 | 36.9 |
| GGCCCTGGAAACGGGGTC (.(((.(....).))).) | -30.9 | 49 |
| GGCCGACGAAAGTCGCC (((.(((....)))))) | -14.4 | 60.2 |
| GGCCGAGGAAACTCGGTC (.(((((....))))).) | -31.4 | 64.4 |
| GGCCGCGAAAGCGACGCC ((((((....)))..))) | -16.9 | 66.4 |
| GGCCGCGAAAGCGTAGCC ((((((....)))..))) | -22.5 | 61 |
| GGCCGGCCGAAAGGCGCC (((..(((....)))))) | -15.1 | 57.3 |
| GGCCGGGCGAAAGCCGCC (((..(((....)))))) | -18.1 | 57.7 |
| GGCCGGGGAAACCTGGCC ((((.((....)).)))) | -38.4 | 68 |
| GGCCGGGGAAACTCGGCC (((((.(....).))))) | -40 | 68.4 |
| GGCCGGTCGAAAGACGCC (((..(((....)))))) | -21.9 | 48.4 |
| GGCCGTCGAAAGACAGCC (((.(((....))).))) | -35.1 | 58.4 |
| GGCCGTGGAAACACAGCC (((.(((....))).))) | -36.8 | 50.1 |
| GGCCTAGGAAACTAGGTC (.(((((....))))).) | -33.7 | 51.6 |
| GGCCTCGAAAGAGATGCC ((((((....)))..))) | -24.1 | 46.8 |
| GGCCTCGAAAGAGCCGCC ((((((....)))..))) | -20.3 | 57.2 |
| GGCCTCGAAAGAGGGGCC ((((((....)))..))) | -23 | 54.9 |
| GGCCTCGCGAAAGCGGCC (((..(((....)))))) | -17.5 | 59.4 |

| Sequence | folding enthalpy [1] [kcal/mol] | Tm [2] [°C] |
| --- | --- | --- |
| GGCCTCGGAAACAAGGCC (((((.(....).))))) | -34.5 | 51.9 |
| GGCCTCGGAAACGAGGTC (.(((((....))))).) | -28.2 | 64.7 |
| GGCCTGACGAAAGTCGCC (((..(((....)))))) | -16.3 | 44 |
| GGCCTGGCGAAAGCCGCC (((..(((....)))))) | -15.5 | 48.7 |
| GGCCTGGGAAACCAGGTC (.(((((....))))).) | -33 | 58.5 |
| GGCCTTGGAAACAAAGCC (((.(((....))).))) | -25.8 | 38.9 |
| GGCCTTGGAAACGAGGTC (.(((.(....).))).) | -31.3 | 43.2 |
| GGCGAACGAAAGTTGCC (((.(((....)))))) | -36.5 | 56.9 |
| GGCGACCCGAAAGGGGCC (((..(((....)))))) | -13.1 | 54.6 |
| GGCGACGAAAGTCATGCC ((((((....)))..))) | -27.2 | 52.5 |
| GGCGACGAAAGTCGAGCC ((((((....)))..))) | -15.9 | 55.8 |
| GGCGACGAAAGTCGCGCC ((((((....)))..))) | -6.6 | 65.8 |
| GGCGACGAAAGTCTAGCC ((((((....)))..))) | -28.6 | 54.5 |
| GGCGACGGAAACATCGCC (((((.(....).))))) | -42.6 | 55.4 |
| GGCGACGGAAACGTCACC ((.((((....)))).)) | -33.5 | 54.7 |
| GGCGACTCGAAAGAGGCC (((..(((....)))))) | -16.9 | 49.7 |
| GGCGAGCGAAAGCTAGCC (((.(((....))).))) | -42.2 | 68.7 |
| GGCGAGCGAAAGCTGCC (((.(((....)))))) | -27.6 | 66.9 |
| GGCGAGGGAAACCTCACC ((.((((....)))).)) | -31.7 | 48.5 |
| GGCGAGGGAAACCTCGTC (.(((((....))))).) | -36.4 | 60.8 |
| GGCGATGGAAACATTGCC (((.(((....))).))) | -47.2 | 55.2 |

Source: the array DNA melting data of Ke et al. (doi:10.1101/2024.01.08.574731)
